Screening results deposited in PubChem by Sanford-Burnham Center for Chemical Genomics.
Diaphorase inh: inhibits diaphorase or chemically oxidizes, flagging diaphorase assay artifacts; diaphorase resazurin-to-resorufin fluorescence, NADH, 16 min; bacterial (C. kluyveri) enzyme, not human; inhibition, % at 20 µM; 0.69% of 190,000 active;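 active means primary screen inhibition at 20 µM above a set limit, cut at about 50% in these data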;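 further: plate controls were DMSO with full reaction for no effect and wells lacking NADH for full effect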
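material = Clostridium kluyveri diaphorase enzyme | amount = 0.14 U/mL diaphorase, enzyme working solution | schedule = incubation 16 min, room temperature | detection = fluorescence of resorufin formed from resazurin, Ex 544/Em 590 nm | benchmarks = positive control minus NADH, DMSO neutral control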
HKDC1 inh: HKDC1 (human) hexokinase inhibition; Q2TB90; recombinant HKDC1, G6PDH/diaphorase resazurin coupled fluorescence; inhibition, % at 20 µM; 0.16% of 340,000 active; AID 493160;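 active means inhibition above about 35% when tested at 20 µM, limit read from the data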;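 further: plate controls were DMSO wells with enzyme for no effect and DMSO wells lacking enzyme for full effect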
Target sequence (Q2TB90 whole entry, looked up): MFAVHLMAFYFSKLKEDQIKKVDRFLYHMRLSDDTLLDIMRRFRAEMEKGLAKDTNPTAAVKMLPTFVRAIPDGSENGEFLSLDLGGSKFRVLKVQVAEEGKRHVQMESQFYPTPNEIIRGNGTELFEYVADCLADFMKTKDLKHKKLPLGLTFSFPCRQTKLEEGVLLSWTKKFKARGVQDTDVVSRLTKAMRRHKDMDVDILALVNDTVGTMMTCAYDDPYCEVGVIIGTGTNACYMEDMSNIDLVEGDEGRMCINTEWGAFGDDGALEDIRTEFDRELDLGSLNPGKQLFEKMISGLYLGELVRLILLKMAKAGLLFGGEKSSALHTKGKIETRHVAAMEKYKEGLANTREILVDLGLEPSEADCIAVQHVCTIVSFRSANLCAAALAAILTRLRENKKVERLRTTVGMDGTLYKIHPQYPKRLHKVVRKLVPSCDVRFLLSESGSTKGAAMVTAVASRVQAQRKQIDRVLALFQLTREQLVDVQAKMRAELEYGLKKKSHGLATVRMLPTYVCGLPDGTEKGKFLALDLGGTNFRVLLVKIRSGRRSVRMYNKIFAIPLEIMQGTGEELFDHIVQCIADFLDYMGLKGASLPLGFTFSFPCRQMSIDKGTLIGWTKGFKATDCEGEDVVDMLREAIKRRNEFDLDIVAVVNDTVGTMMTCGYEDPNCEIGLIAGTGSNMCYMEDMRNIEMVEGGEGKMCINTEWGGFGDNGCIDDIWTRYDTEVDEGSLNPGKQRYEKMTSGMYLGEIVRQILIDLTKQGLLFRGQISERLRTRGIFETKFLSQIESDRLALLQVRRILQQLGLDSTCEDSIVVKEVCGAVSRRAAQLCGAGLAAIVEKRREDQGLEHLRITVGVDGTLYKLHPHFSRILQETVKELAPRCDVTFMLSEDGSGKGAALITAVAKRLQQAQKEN
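Material: recombinant HKDC1 hexokinase; Amount: HKDC1 at 5 µg/mL; Medium: Tris pH 8.0 buffer with MgCl2, Tween-20, BSA, BME; Schedule: 90 min reaction incubation at room temperature, dark; Technique: coupled resazurin fluorescence, excitation 525 nm, emission 613 nm.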
G6PDH CS: counter-screen for G6PDH assay hits: L. mesenteroides G6PDH inhibition | 0.12% of 200,000 active | Purified L. mesenteroides G6PDH, diaphorase/resazurin coupled fluorescence, 45 min | inhibition, % at 5 µM; in the data active means inhibition above about 50%
Diaph act CS: activates diaphorase or chemically reduces, flagging diaphorase assay artifacts; 0.005% of 190,000 active; Diaphorase/resazurin coupled assay, resorufin fluorescence, 16 min; active compounds read high; 1 = vehicle wells, 0 = NADH-free wells; activation factor at 20 µM; AID 1229;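 active means diaphorase activity raised at least twofold by the compound at 20 µM; inactive means activation factor below 2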
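Material: purified diaphorase enzyme from Clostridium kluyveri; Also added: 0.114 mM NADH and 0.1 mM resazurin, final amounts; Doses: single compound dose of 20 µM, 1% DMSO final; Times: 16 min enzyme reaction, ambient temperature; Detection: resorufin fluorescence, excitation 544 nm, emission 590 nm; Measure: increased resorufin signal from activators or reducing compounds.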
PfG6PD inh: PfG6PD (Plasmodium falciparum) enzyme inhibition. PfGluPho enzyme, NADPH resazurin-diaphorase fluorescence. inhibition, % at 20 µM. 0.78% of 350,000 active. AID 504690;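 active means inhibition reaching at least a set limit at 20 µM in the primary screen, cut at about 59% in these data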;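 further: 0% = DMSO wells with substrate and 100% = DMSO wells lacking glucose-6-phosphate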
PfGluPho conf: PfG6PD inhibition, single-dose confirmed. recombinant PfGluPho, NADPH-diaphorase-resazurin fluorescence. AID 504753. 34% of 2,400 active. shares compounds with PfG6PD inh. inhibition, % at 20 µM;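 active means inhibition of at least 50% at 20 µM in any single replicate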;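 further: 0% = DMSO with substrate and 100% = DMSO lacking glucose-6-phosphate substrate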
Diaph ctr 10uM: diaphorase inhibition or oxidation at 10 uM NADPH; shares compounds with PfG6PD inh; diaphorase-coupled resazurin reduction, fluorescence, NADPH 10 uM; inhibition, % at 20 µM; 39% of 820 active;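 active means average inhibition reaching 50% or more with the compound at 20 µM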;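 further: resorufin red fluorescence formed as diaphorase reduces resazurin using NADPH; 0% = DMSO with enzyme and 100% = DMSO without enzyme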
Diaph ctr 30uM: inhibits diaphorase or oxidizes, flagging false PfG6PD hits | 29% of 820 active | Diaphorase/resazurin coupled assay, resorufin fluorescence, 30 uM NADPH | AID 504863 | inhibition, % at 20 µM | shares compounds with PfG6PD inh;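 active means inhibition averaging 50% or more, tested at 20 µM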;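 further: 0% = DMSO with enzyme and 100% = DMSO wells lacking diaphorase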
Starred values were filed as active, the others as inactive; nt = no result shown. Only some compounds are listed: those with a hit (about 1.2% of all), similar ones and a draw of the others.

SMILES	Diaphorase inh	HKDC1 inh	G6PDH CS	Diaph act CS	PfG6PD inh	PfGluPho conf	others
O=C(Cc1ccccc1)OCC(=O)c1ccccc1	nt	0	nt	nt	0	nt
CCOP(=S)(OCC)Oc1cc(C)oc(=O)c1Cl	nt	-6	nt	nt	63*	17
NC(=O)c1cc(N2CC2)c([N+](=O)[O-])cc1[N+](=O)[O-]	nt	5	nt	nt	58	nt
O=C(CCC(=O)N1CC2C[C@@H](C1)Cn1c2cccc1=O)NCCc1ccccc1F	nt	-6	nt	nt	-4	nt
CC(=O)OC1N=C(c2ccccc2)c2cc(Br)ccc2NC1=O (stereo not given)	6	1	6	0.9	-5	nt
CC(=O)OC1N=C(c2ccc(Cl)cc2)c2cc(Br)ccc2NC1=O (stereo not given)	15	6	-1	0.9	78*	47
CCn1nc(/C=C/c2ccccc2)nc2c(=O)n(C)c(=O)nc1-2	-50	3	61*	1.5	102*	76*	Diaph ctr 10uM=93*;Diaph ctr 30uM=98*
O=C(OCC(=O)c1ccc([N+](=O)[O-])cc1)/C(=C\c1ccc(Cl)cc1)NC(=O)c1ccccc1	21	-8	2	0.8	44	69*	Diaph ctr 10uM=-3;Diaph ctr 30uM=-12
COc1ccc(N2C(=O)/C(=C/C=C/c3ccccc3[N+](=O)[O-])C(=O)NC2=S)cc1	34	13	10	0.7	61*	30
Cc1ccc(/C=C2\C(=O)NC(=S)N(c3ccccc3F)C2=O)s1	14	16	-1	0.9	66*	56*	Diaph ctr 10uM=-28;Diaph ctr 30uM=-19
CC(C)N1CCN(c2ccc(O)cc2)CC1	50	10	15	0.5	72*	29
Cc1cccc(N=C2c3cc([N+](=O)[O-])ccc3-c3c2cc([N+](=O)[O-])cc3[N+](=O)[O-])c1	nt	28	nt	nt	74*	18
CC1=C[C@@H]2c3cccc4[nH]cc(c34)C[C@H]2N(C)C1	nt	8	nt	nt	59*	-34
CCC(C)NS(=O)(=O)c1ccc(OCC(=O)N2CCN(CC)CC2)cc1 (stereo not given)	-1	-10	7	1	9	nt
COc1ccccc1Cn1c(SCC(=O)C(C)(C)C)nc2cc(C(=O)N3CCC4(CC3)OCCO4)ccc2c1=O	12	nt	10	0.9	nt	nt
CCOP(=S)(OCC)Oc1ccc2c(C)c(Cl)c(=O)oc2c1	nt	-7	nt	nt	15	nt
C=CCN1CC[C@]23c4c5ccc(O)c4O[C@H]2C(=O)CC[C@@]3(O)[C@H]1C5	-8	1	5	1.1	12	nt
COc1ccc2ccccc2c1CNCCc1ccccc1	nt	-6	nt	nt	-5	nt
C=CCN1CCc2cccc3c2[C@H]1Cc1ccc(O)c(O)c1-3	nt	7	nt	nt	81*	84*	Diaph ctr 10uM=23;Diaph ctr 30uM=14
CN1CCC2(CC1)C(C#N)=C(N)NC(S)=C2C#N	-3	11	9	1	39	nt
COc1cccc(-n2c(/C=C/c3ccc(O)c(O)c3)nc3ccccc3c2=O)c1	69*	-8	26	0.3	64*	6
Cn1cc(C(=O)NP(=O)(N2CCOCC2)N2CCOCC2)c2ccccc21	4	-9	0	1	7	nt
